In ChEMBL document CHEMBL3616436, “Synthesis, cytotoxicity and antimicrobial activity of thiourea derivatives incorporating 3-(trifluoromethyl)phenyl moiety” (Eur J Med Chem, 2015):
Converted amounts (≈) assume the structure as drawn. The source made the active and inactive calls. The rule behind the calls is not given here.

Assays:
[1] = Cytotoxicity against BHK cells assessed as cell viability after 48 to 96 hrs by MTT assay; type: cell-based, Mesocricetus auratus; conditions: hamster
Staphylococcus aureus [2] = assay: Antimicrobial activity against hospital methicillin-resistant Staphylococcus aureus 54/05 after 18 hrs by twofold serial microdilution method; type: functional; conditions: 54/05, 18 h
Method in brief: (§1)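 Twofold serial microdilution in Mueller-Hinton broth. Compound stock was made in DMSO and diluted in sterile water. Tested range was 0.125–512 µg/mL. Final inoculum was 10^5 CFU/mL. Plates were incubated 18 h at 35 °C. MIC is the lowest concentration preventing visible growth.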

[3] = Cytotoxicity against human MT4 cells; type: cell-based
Bacillus subtilis = assay: Antimicrobial activity against Bacillus subtilis ATCC 6633 at 400 ug after 18 hrs by disc-diffusion method; type: functional; conditions: ATCC 6633, 18 h, read-out: IZ
Method in brief: (§2)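 Disc diffusion on Mueller-Hinton II agar per CLSI; 9 mm paper discs loaded with 400 µg compound from DMSO solution, dried, placed on agar; growth inhibition zone diameter read after 18 h at 35°C.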

[4] = tested on: Staphylococcus epidermidis; assay: Ratio of ciprofloxacin MIC to compound MIC for hospital methicillin-resistant Staphylococcus epidermidis 24/04 after 18 hrs by twofold serial microdilution method; type: functional
Staphylococcus aureus [5] = assay: Ratio of ciprofloxacin MIC to compound MIC for hospital methicillin-resistant Staphylococcus aureus 79/05 after 18 hrs by twofold serial microdilution method; type: functional
Method in brief: (§3)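 Ratio of MICs for ciprofloxacin and test agent, each from twofold serial broth microdilution in Mueller-Hinton broth following CLSI guidelines. DMSO stock was diluted in sterile water to 0.125–512 µg/mL, with a final inoculum of 10^5 CFU/mL.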

[6] = Cytotoxicity against African green monkey Vero 76 cells assessed as cell viability after 48 to 96 hrs by crystal violet staining; type: cell-based; conditions: chlorocebus sabaeus
[7] = tested on: Staphylococcus epidermidis; assay: Antimicrobial activity against hospital methicillin-resistant Staphylococcus epidermidis 63/04 after 18 hrs by twofold serial microdilution method; type: functional; conditions: 63/04, 18 h; method in brief: as §1
Micrococcus luteus = assay: Antimicrobial activity against Micrococcus luteus ATCC 9341 at 400 ug after 18 hrs by disc-diffusion method; type: functional; method in brief: as §2
Staphylococcus aureus [8] = assay: Antimicrobial activity against Staphylococcus aureus NCTC 4163 at 400 ug after 18 hrs by disc-diffusion method; type: functional; conditions: NCTC 4163, 18 h, read-out: IZ; method in brief: as §2
Staphylococcus aureus [9] = assay: Ratio of ciprofloxacin MIC to compound MIC for hospital methicillin-resistant Staphylococcus aureus 54/05 after 18 hrs by twofold serial microdilution method; type: functional; method in brief: as §3
[10] = tested on: Staphylococcus epidermidis; assay: Antimicrobial activity against hospital methicillin-resistant Staphylococcus epidermidis 24/04 after 18 hrs by twofold serial microdilution method; type: functional; conditions: 24/04, 18 h; method in brief: as §1
Staphylococcus aureus [11] = assay: Antimicrobial activity against hospital methicillin-resistant Staphylococcus aureus 57/05 after 18 hrs by twofold serial microdilution method; type: functional; conditions: 57/05, 18 h; method in brief: as §1
[12] = tested on: Staphylococcus epidermidis; assay: Antimicrobial activity against hospital methicillin-resistant Staphylococcus epidermidis 151/04 after 18 hrs by twofold serial microdilution method; type: functional; conditions: 151/04, 18 h; method in brief: as §1
[13] = tested on: Staphylococcus epidermidis; assay: Antimicrobial activity against hospital methicillin-resistant Staphylococcus epidermidis 23/04 after 18 hrs by twofold serial microdilution method; type: functional; conditions: 23/04, 18 h; method in brief: as §1
Staphylococcus aureus [14] = assay: Antimicrobial activity against hospital methicillin-resistant Staphylococcus aureus 522/11 after 18 hrs by twofold serial microdilution method; type: functional; conditions: 522/11, 18 h; method in brief: as §1
[15] = tested on: Staphylococcus epidermidis; assay: Antimicrobial activity against hospital methicillin-resistant Staphylococcus epidermidis 62/04 after 18 hrs by twofold serial microdilution method; type: functional; conditions: 62/04, 18 h; method in brief: as §1
[16] = tested on: Staphylococcus epidermidis; assay: Antimicrobial activity against Staphylococcus epidermidis ATCC 12228 after 18 hrs by twofold serial microdilution method; type: functional; conditions: ATCC 12228, 18 h
[17] = tested on: Staphylococcus epidermidis; assay: Ratio of ciprofloxacin MIC to compound MIC for hospital methicillin-resistant Staphylococcus epidermidis 151/04 after 18 hrs by twofold serial microdilution method; type: functional; method in brief: as §3
Staphylococcus aureus [18] = assay: Ratio of ciprofloxacin MIC to compound MIC for hospital methicillin-resistant Staphylococcus aureus 53/05 after 18 hrs by twofold serial microdilution method; type: functional; method in brief: as §3
Staphylococcus aureus [19] = assay: Antimicrobial activity against Staphylococcus aureus ATCC 6538 at 400 ug after 18 hrs by disc-diffusion method; type: functional; conditions: ATCC 6538, 18 h, read-out: IZ; method in brief: as §2
[20] = tested on: Staphylococcus epidermidis; assay: Ratio of ciprofloxacin MIC to compound MIC for hospital methicillin-resistant Staphylococcus epidermidis […]/[…] after 18 hrs by twofold serial microdilution method; type: functional, 16/04
Staphylococcus aureus [21] = assay: Antimicrobial activity against Staphylococcus aureus ATCC 6538 after 18 hrs by twofold serial microdilution method; type: functional; conditions: ATCC 6538, 18 h
Staphylococcus aureus [22] = assay: Antimicrobial activity against Staphylococcus aureus ATCC 29213 after 18 hrs by twofold serial microdilution method; type: functional; conditions: ATCC 29213, 18 h
Staphylococcus aureus [23] = assay: Ratio of ciprofloxacin MIC to compound MIC for hospital methicillin-resistant Staphylococcus aureus 81/05 after 18 hrs by twofold serial microdilution method; type: functional; method in brief: as §3
Staphylococcus aureus [24] = assay: Ratio of ciprofloxacin MIC to compound MIC for hospital methicillin-resistant Staphylococcus aureus 573/11 after 18 hrs by twofold serial microdilution method; type: functional; method in brief: as §3
[25] = tested on: Staphylococcus epidermidis; assay: Antimicrobial activity against Staphylococcus epidermidis ATCC 35984 after 18 hrs by twofold serial microdilution method; type: functional; conditions: ATCC 35984, 18 h
[26] = Cytotoxicity against bovine MDBK cells assessed as cell viability after 48 to 96 hrs by MTT assay; type: cell-based, Bos taurus; conditions: cattle
[27] = tested on: Vesicular stomatitis virus; assay: Antiviral activity against Vesicular stomatitis virus ATCC VR 1540 infected in African green monkey Vero 76 cells assessed as reduction of virus-plaque formation after 2 days by crystal violet staining; type: functional, organism-based; conditions: ATCC VR 1540, Vero, 48 h
[28] = Antiviral activity against Bovine viral diarrhea virus 1-NADL ATCC VR-534 infected in MDBK cells assessed as protection against virus-induced cytopathogenicity after 3 to 4 days by MTT assay; type: functional, cell-based; conditions: Bovine viral diarrhea virus isolates and strains, ATCC VR-534, MDBK
Method in brief: (§4)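 Cells seeded in 96-well plates (BHK 5x10^4, MDBK 3x10^4 cells/well), grown overnight to confluence, infected at m.o.i. 0.01 (BHK for Reo-1, MDBK for BVDV); serial compound dilutions in maintenance medium with 0.5% inactivated FBS added after 1 h; viability by MTT after 3–4 days at 37°C; EC50 for 50% protection by linear regression.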

[29] = tested on: Staphylococcus epidermidis; assay: Antimicrobial activity against hospital methicillin-resistant Staphylococcus epidermidis 76/04 after 18 hrs by twofold serial microdilution method; type: functional; conditions: 76/04, 18 h; method in brief: as §1
[30] = tested on: Mycobacterium tuberculosis; assay: Antimycobacterial activity against drug-sensitive Mycobacterium tuberculosis Spec. 192; type: functional
Method in brief: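 Classical test-tube successive-dilution method in Youmans' modification of Proskauer and Beck liquid medium with 10% bovine serum. Inoculum came from 14-day cultures. DMSO stock was 10 mg/mL, diluted geometrically in medium. Tubes were incubated at 37 °C. Concentrations tested were 3.1, 6.2, 12.5, 25, 50 and 100 µg/ml. MIC is the minimum concentration inhibiting growth relative to compound-free tubes.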

[31] = tested on: Mammalian orthoreovirus 1; assay: Antiviral activity against Reovirus type-1 ATCC VR-214 infected in BHK cells assessed as protection against virus-induced cytopathogenicity after 3 to 4 days by MTT assay; type: functional, cell-based; conditions: Mammalian orthoreovirus 1, ATCC VR-214, BHK; method in brief: as §4

Structure (SMILES)	CC50 [1] [µM]	MIC (Staphylococcus aureus [2]) [µg/mL]	CC50 [3] [µM]	zone of inhibition at 400 µg/disc (Bacillus subtilis) [mm]	Ratio [4]	Ratio (Staphylococcus aureus [5])	CC50 [6] [µM]	MIC [7] [µg/mL]	zone of inhibition at 400 µg/disc (Staphylococcus aureus [8]) [mm]	Ratio (Staphylococcus aureus [9])	MIC [10] [µg/mL]	MIC (Staphylococcus aureus [11]) [µg/mL]	MIC [12] [µg/mL]	MIC [13] [µg/mL]	MIC (Staphylococcus aureus [14]) [µg/mL]	MIC [15] [µg/mL]	MIC [16] [µg/mL]	Ratio [17]	Ratio (Staphylococcus aureus [18])	zone of inhibition at 400 µg/disc (Staphylococcus aureus [19]) [mm]	other results
FC(F)(F)c1cccc(NC(=S)Nc2ccc(Cl)cc2)c1	10	16 (≈ 48.4 µM)	6.8	12	128	128	11	16 (≈ 48.4 µM)	12	128	16 (≈ 48.4 µM)	16 (≈ 48.4 µM)	8 (≈ 24.2 µM)	16 (≈ 48.4 µM)	16 (≈ 48.4 µM)	16 (≈ 48.4 µM)	8 (≈ 24.2 µM)	128	128	13	inhibition zone (IZ) (Micrococcus luteus): inactive; Ratio [20]: 128; MIC (Staphylococcus aureus [21]): 8 µg/mL (≈ 24.2 µM); MIC (Staphylococcus aureus [22]): 8 µg/mL (≈ 24.2 µM); Ratio (Staphylococcus aureus [23]): 128; Ratio (Staphylococcus aureus [24]): 128; MIC [25]: 4 µg/mL (≈ 12.1 µM); CC50 [26]: 17 µM; EC50 [27]: > 11 µM; EC50 [28]: > 17 µM; MIC [29]: 8 µg/mL (≈ 24.2 µM); MIC [30]: > 100 µg/mL; EC50 [31]: > 10 µM
FC(F)(F)c1cccc(NC(=S)NCCc2ccccc2)c1	29	8 (≈ 24.7 µM)	8.8	16	128	128	46	8 (≈ 24.7 µM)	15	128	16 (≈ 49.3 µM)	8 (≈ 24.7 µM)	16 (≈ 49.3 µM)	8 (≈ 24.7 µM)	16 (≈ 49.3 µM)	8 (≈ 24.7 µM)	16 (≈ 49.3 µM)	128	128	15	zone of inhibition at 400 µg/disc (Micrococcus luteus; ATCC 9341, 18 h, read-out: IZ): 18 mm; Ratio [20]: 128; MIC (Staphylococcus aureus [21]): 8 µg/mL (≈ 24.7 µM); MIC (Staphylococcus aureus [22]): 8 µg/mL (≈ 24.7 µM); Ratio (Staphylococcus aureus [23]): 128; Ratio (Staphylococcus aureus [24]): 128; MIC [25]: 8 µg/mL (≈ 24.7 µM); CC50 [26]: 48 µM; EC50 [27]: > 46 µM; EC50 [28]: > 48 µM; MIC [29]: 8 µg/mL (≈ 24.7 µM); MIC [30]: 100 µg/mL (≈ 308 µM); EC50 [31]: > 29 µM
